According to ChEMBL document CHEMBL3102739, “Synthesis and antiproliferative activity of conformationally restricted 1,2,3-triazole analogues of combretastatins in the sea urchin embryo model and against human cancer cell lines” (Bioorg Med Chem, 2014):
pEC50, pIC50: −log10 of the molar value. Active and inactive are the calls of the source.

Legend:
[1] = Cytotoxicity against human Jurkat/A4 cells assessed as cell death at 1 uM after 48 hrs by trypan blue exclusion assay relative to control; assay type: functional
How it was run: (§1)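 Compound added to exponentially growing Jurkat or Jurkat/A4 cells in RPMI-1640 with 10% FCS at 37 °C. Viable cells counted directly by trypan blue exclusion after 48 h. EC50 taken by linear interpolation of survival data. Mean±SD from three independent experiments.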

[2] = system: Jurkat; test: Cytotoxicity against human Jurkat cells assessed as cell viability after 48 hrs by trypan blue exclusion assay; assay type: functional, cell-based; how it was run: as §1
[3] = system: Paracentrotus lividus; test: Antimitotic activity against sea urchin embryo free-swimming blastula model assessed as embryo spinning compound treated at 8 to 10 hrs post-fertilization measured after 0.25 to 20 hrs; assay type: functional, Blastula stage
[4] = system: Paracentrotus lividus; test: Antimitotic activity against sea urchin embryo model assessed as cleavage arrest of fertilized egg compound treated at 8 to 20 mins post-fertilization and 45 to 55 mins prior to first mitotic cycle completion measured 2.5 to 5.5 hrs post-fertilization; assay type: functional
How it was run: (§2)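 Fertilized eggs are exposed 8–20 min after fertilization to 2-fold decreasing concentrations. Stocks are 10 mM in DMSO, then diluted 10-fold in 95% EtOH; final DMSO is at most 0.05% and EtOH at most 1%. Embryos are kept as a monolayer, up to 2000 embryos/mL, in filtered seawater at room temperature. The value is the threshold concentration giving cleavage alteration, embryo death before hatching or full mitotic arrest. Duplicates were run.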

[5] = system: Paracentrotus lividus; test: Antimitotic activity against sea urchin embryo model assessed as cleavage alteration of fertilized egg compound treated at 8 to 20 mins post-fertilization and 45 to 55 mins prior to first mitotic cycle completion measured 2.5 to 5.5 hrs post-fertilization; assay type: functional; how it was run: as §2
[6] = Cytotoxicity against human MES-SA/Dx5 cells after 72 hrs by MTS assay; assay type: functional, cell-based; settings: MES-SA/Dx5, 72 h
[7] = Cytotoxicity against human MES-SA cells after 72 hrs by MTS assay; assay type: functional, cell-based
[8] = Cytotoxicity against multidrug-resistant human HL60/TX1000 cells after 72 hrs by MTS assay; assay type: functional, cell-based; settings: HL60/TX1000, 72 h
[9] = system: HL-60; test: Cytotoxicity against human HL60 cells after 72 hrs by MTS assay; assay type: functional, cell-based; settings: HL-60, 72 h
[10] = Induction of apoptosis in human Jurkat/A4 cells assessed as PARP-1 cleavage at 300 nM after 48 hrs by FITC-conjugated flow cytometric analysis (reference value: 0.9%); assay type: functional
[11] = system: Jurkat; test: Induction of apoptosis in human Jurkat cells assessed as PARP-1 cleavage at 30 nM after 48 hrs by FITC-conjugated flow cytometric analysis (reference value: 3.5%); assay type: functional
[12] = Induction of apoptosis in human Jurkat/A4 cells assessed as active caspase 3 expression at 300 nM after 48 hrs by FITC-conjugated flow cytometric analysis (reference value: 1.1%); assay type: functional
[13] = Induction of apoptosis in human Jurkat/A4 cells assessed as active caspase 3 expression at 300 nM after 24 hrs by FITC-conjugated flow cytometric analysis (reference value: 1.1%); assay type: functional
[14] = system: Jurkat; test: Induction of apoptosis in human Jurkat cells assessed as active caspase 3 expression at 30 nM after 48 hrs by FITC-conjugated flow cytometric analysis (reference value: 3.3%); assay type: functional
[15] = system: Jurkat; test: Induction of apoptosis in human Jurkat cells assessed as active caspase 3 expression at 30 nM after 24 hrs by FITC-conjugated flow cytometric analysis (reference value: 3.3%); assay type: functional
[16] = system: Jurkat; test: Induction of apoptosis in human Jurkat cells assessed as active caspase 3 expression at 30 nM by FITC-conjugated flow cytometric analysis; assay type: functional, cell-based; settings: TDE = time-dependent effect
[17] = system: Jurkat/A4; test: Induction of apoptosis in human Jurkat/A4 cells assessed as Bcl-2 expression at 300 nM after 24 to 48 hrs Western blotting analysis; assay type: functional, cell-based
How it was run: (§3)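 Cells in RPMI-1640 with 10% FCS at 37 °C, 5% CO2, were treated for 24 or 48 h, then washed in cold PBS. They were lysed 30 min at 4 °C in 20 mM Tris-HCl pH 7.4, 1% Triton X-100, 150 mM NaCl and protease inhibitors. Equal protein was run on 12% SDS-PAGE and blotted to PVDF, with 5% milk block. Primary MoAb 2 h RT, HRP anti-mouse 60 min, ECL; β-actin loading control.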

[18] = system: Jurkat; test: Induction of apoptosis in human Jurkat cells assessed as Bcl-2 expression at 30 nM after 24 to 48 hrs Western blotting analysis; assay type: functional, cell-based; how it was run: as §3
[19] = system: Jurkat/A4; test: Induction of apoptosis in human Jurkat/A4 cells assessed as reduction of XIAP expression at 300 nM after 24 hrs Western blotting analysis; assay type: functional, cell-based; how it was run: as §3
[20] = system: Jurkat; test: Induction of apoptosis in human Jurkat cells assessed as reduction of XIAP expression at 30 nM after 24 hrs Western blotting analysis; assay type: functional, cell-based; how it was run: as §3
[21] = system: Jurkat/A4; test: Induction of apoptosis in human Jurkat/A4 cells assessed as caspase 2 activation at 300 nM after 24 to 48 hrs by Western blotting analysis; assay type: functional, cell-based; how it was run: as §3
[22] = system: Jurkat/A4; test: Induction of apoptosis in human Jurkat/A4 cells assessed as caspase 9 activation at 300 nM after 24 to 48 hrs by Western blotting analysis; assay type: functional, cell-based; how it was run: as §3
[23] = system: Jurkat; test: Induction of apoptosis in human Jurkat cells assessed as caspase 2 activation at 30 nM after 24 to 48 hrs by Western blotting analysis; assay type: functional, cell-based; how it was run: as §3
[24] = system: Jurkat; test: Induction of apoptosis in human Jurkat cells assessed as caspase 9 activation at 30 nM after 48 hrs by Western blotting analysis; assay type: functional, cell-based; how it was run: as §3
[25] = Cell cycle arrest in human Jurkat/A4 cells assessed as accumulation at sub-G1 phase at 300 nM after 48 hrs by propidium iodide staining-based flow cytometric analysis (reference value: 17.1%); assay type: functional
[26] = system: Jurkat; test: Cell cycle arrest in human Jurkat cells assessed as accumulation at sub-G1 phase at 30 nM after 48 hrs by propidium iodide staining-based flow cytometric analysis (reference value: 12.2%); assay type: functional
[27] = system: Jurkat/A4; test: Induction of apoptosis in human Jurkat/A4 cells assessed as condensed and fragmented nuclei at 300 nM after 48 hrs by May-Grunwald-Giemsa staining-based microscopic analysis; assay type: functional, cell-based
How it was run: (§4)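 Jurkat or Jurkat/A4 suspension cultures in RPMI-1640 with 10% FCS at 37 °C, 5% CO2 were treated for 48 h alongside untreated controls. Cells were cytospun, stained May–Grünwald–Giemsa and examined by light microscopy with a 100× objective for nuclear and mitotic abnormalities.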

[28] = system: Jurkat/A4; test: Induction of apoptosis in human Jurkat/A4 cells assessed as small cell fragments with unequally segregated chromosomes enclosed by cell membrane at 300 nM after 48 hrs by May-Grunwald-Giemsa staining-based microscopic analysis; assay type: functional; how it was run: as §4
[29] = system: Jurkat/A4; test: Induction of apoptosis in human Jurkat/A4 cells assessed as micronuclei formation at 300 nM after 48 hrs by May-Grunwald-Giemsa staining-based microscopic analysis; assay type: functional, cell-based; how it was run: as §4
[30] = system: Jurkat; test: Induction of apoptosis in human Jurkat cells assessed as condensed and fragmented nuclei at 15 nM after 48 hrs by May-Grunwald-Giemsa staining-based microscopic analysis; assay type: functional, cell-based; how it was run: as §4
[31] = system: Jurkat; test: Induction of apoptosis in human Jurkat cells assessed as small cell fragments with unequally segregated chromosomes enclosed by cell membrane at 15 nM after 48 hrs by May-Grunwald-Giemsa staining-based microscopic analysis; assay type: functional; how it was run: as §4
[32] = system: Jurkat; test: Induction of apoptosis in human Jurkat cells assessed as micronuclei formation at 15 nM after 48 hrs by May-Grunwald-Giemsa staining-based microscopic analysis; assay type: functional, cell-based; how it was run: as §4
[33] = Cell cycle arrest in human Jurkat/A4 cells assessed as decrease in accumulation at G0/G1 phase at 300 nM after 24 hrs by propidium iodide staining-based flow cytometric analysis; assay type: functional
[34] = Cell cycle arrest in human Jurkat/A4 cells assessed as increase in accumulation at G2/M phase at 300 nM after 24 hrs by propidium iodide staining-based flow cytometric analysis; assay type: functional
[35] = system: Jurkat; test: Cell cycle arrest in human Jurkat cells assessed as decrease in accumulation at G0/G1 phase at 30 nM after 24 hrs by propidium iodide staining-based flow cytometric analysis; assay type: functional
[36] = system: Jurkat; test: Cell cycle arrest in human Jurkat cells assessed as increase in accumulation at G2/M phase at 30 nM after 24 hrs by propidium iodide staining-based flow cytometric analysis; assay type: functional
[37] = system: Jurkat/A4; test: Cytotoxicity against human Jurkat/A4 cells assessed as cell death treated for 2 hrs followed by cultivation in drug-free medium for 7 days; assay type: functional, cell-based
How it was run: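 Jurkat/A4 cells in RPMI-1640 with 10% fetal calf serum are exposed for two hours, then cultured seven days in drug-free medium and scored for delayed cell death.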

Structure (SMILES): COc1ccc(-c2cnnn2-c2cc(OC)c(OC)c(OC)c2)cc1
- Activity [1]: <20%
- pEC50 [2]: 7.52
- EC [3]: 1 µM
- EC [4]: 0.2 µM
- EC [5]: 0.02 µM
- pIC50 [6]: 7.70
- pIC50 [7]: 7.70
- pIC50 [8]: 7.70
- pIC50 [9]: 7.70
- Activity [10]: 2.5%
- Activity [11]: 61.4%
- Activity [12]: 1.6%
- Activity [13]: 1.8%
- Activity [14]: 32.1%
- Activity [15]: 19.6%
- Activity [16]: tde
- Activity [17]: inactive
- Activity [18]: inactive
- Activity [19]: inactive
- Activity [20]: Active
- Activity [21]: inactive
- Activity [22]: inactive
- Activity [23]: Active
- Activity [24]: Active
- Activity [25]: 26.2%
- Activity [26]: 43.4%
- Activity [27]: Active
- Activity [28]: Active
- Activity [29]: Active
- Activity [30]: Active
- Activity [31]: Active
- Activity [32]: Active
- Activity [33]: Active
- Activity [34]: Active
- Activity [35]: Active
- Activity [36]: Active
- Activity [37]: Active
